One data set relates to MT2. As to the kind of experiment: Cytotoxicity against human MT2 cells after 5 days by MTT assay. Type of data set: cell-based. As to conditions: mt2, 120 h. In outline: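 Mock-infected MT-2 cells (1 × 10^5 cells/mL) grown 5 days in RPMI 1640 with 10% dFBS and kanamycin at varying compound concentrations, in triplicate. Viability read by MTT (5 h), then acidified isopropanol lysis and absorbance at 595 nm. Triplicate averages plotted against concentration; CC50 is the concentration reducing viable cells by 50%.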
(Tetrazolium assays rely on reduction of a dye to a coloured formazan, in cell work by metabolically active cells.)
A word on the CC50: it is the concentration giving 50% cytotoxicity. High values mean better tolerance by the cells, low ones harm at low concentration. As for `Cc1cn([C@H]2C=C[C@@H](CO)O2)c(=O)[nH]c1=O` [STAVUDINE], the CC50 was more than 100 µM.
Still for that read-out and setting: under `COc1ccc(OCCOCCOCCOCCOCC#Cc2cn([C@H]3C=C[C@@H](CO)O3)c(=O)[nH]c2=O)c(CCNC(=S)Nc2ccc(Br)cn2)c1` stands 18 µM; under `COc1ccc(OCCC#Cc2cn([C@H]3C=C[C@@H](CO)O3)c(=O)[nH]c2=O)c(CCNC(=S)Nc2ccc(Br)cn2)c1`, 17 µM; under `COc1ccc(OCCOCC#Cc2cn([C@H]3C=C[C@@H](CO)O3)c(=O)[nH]c2=O)c(CCNC(=S)Nc2ccc(Br)cn2)c1`, 38 µM.
The same measure, in the same setting: under `COC(=O)[C@H](C)NP(=O)(OC[C@@H]1C=C[C@H](n2cc(C#CCOCCOCCOCCOCCOc3ccc(OC)cc3CCNC(=S)Nc3ccc(Br)cn3)c(=O)[nH]c2=O)O1)Oc1ccc(C)cc1` (stereo not given in full) stands 11 µM.
`COc1ccc(OC)c(CCNC(=S)Nc2ccc(Br)cn2)c1` gave a CC50 of more than 1 µM.
The same measure, in the same setting: then `COc1ccc(OCCOCCOCC#Cc2cn([C@H]3C=C[C@@H](CO)O3)c(=O)[nH]c2=O)c(CCNC(=S)Nc2ccc(Br)cn2)c1`, with 43 µM.

The next data set has as its target Human immunodeficiency virus type 1 reverse transcriptase (Human immunodeficiency virus 1, UniProt Q72547). As to the kind of experiment: Inhibition of HIV1 reverse transcriptase-mediated thymidine incorporation into D23/D36 primer-template preincubated for 15 mins by polyacrylamide gel-electrophoresis.
Conditions: not given
In outline: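 RT at 6 nM active sites (from pre-steady-state active-site titration) pre-incubated ≥15 min with 1 μM 5′-radiolabelled D23/D36 primer/template, then ≥15 min on ice with inhibitor (DMSO held constant, <2%; DMSO-only control). Reaction started with 5 μM dTTP plus 10 mM MgCl2 (final concentrations), 15 min at 37 °C, quenched with 0.3 M EDTA. Products resolved on 20% denaturing PAGE. IC50 taken from a hyperbolic fit of product versus inhibitor concentration.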
The IC50 is the concentration that gives 50% inhibition. A high value points to lower potency. In the case of `Cc1cn([C@H]2C=C[C@@H](CO)O2)c(=O)[nH]c1=O` [STAVUDINE], 9.6 µM corresponded to half-maximal inhibition (IC50).
In turn, `COc1ccc(OCCOCCOCCOCCOCC#Cc2cn([C@H]3C=C[C@@H](CO)O3)c(=O)[nH]c2=O)c(CCNC(=S)Nc2ccc(Br)cn2)c1` came in with an IC50 of 1.4 µM.
The molecule `COc1ccc(OCCC#Cc2cn([C@H]3C=C[C@@H](CO)O3)c(=O)[nH]c2=O)c(CCNC(=S)Nc2ccc(Br)cn2)c1` registered an IC50 of 0.061 µM.
For the molecule `COc1ccc(OCCOCC#Cc2cn([C@H]3C=C[C@@H](CO)O3)c(=O)[nH]c2=O)c(CCNC(=S)Nc2ccc(Br)cn2)c1`, the IC50 is 0.575 µM.
Regarding `COC(=O)[C@H](C)NP(=O)(OC[C@@H]1C=C[C@H](n2cc(C#CCOCCOCCOCCOCCOc3ccc(OC)cc3CCNC(=S)Nc3ccc(Br)cn3)c(=O)[nH]c2=O)O1)Oc1ccc(C)cc1` (stereo not given in full), the midpoint of inhibition, the IC50, lay at 2.3 µM.
Same read-out and setting: then `COc1ccc(OC)c(CCNC(=S)Nc2ccc(Br)cn2)c1`, with 0.038 µM; and `COc1ccc(OCCOCCOCC#Cc2cn([C@H]3C=C[C@@H](CO)O3)c(=O)[nH]c2=O)c(CCNC(=S)Nc2ccc(Br)cn2)c1`, with 0.85 µM.

Another data set deals with Human immunodeficiency virus 1. As to the kind of experiment: Antiviral activity against HIV1 3B infected in human MT-2 cells assessed as inhibition of viral-mediated cell death after 5 days by MTT assay. The note with it: Human immunodeficiency virus 1, 3B, MT2, 120 h. The format is functional, organism-based. In outline: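 MT-2 cells at 1 × 10^5 cells/mL infected with wild-type HIV-IIIB at MOI 0.1, cultured 5 days in RPMI 1640 with 10% dFBS and kanamycin across varying compound concentrations in triplicate. MTT added for 5 h, cells lysed with acidified isopropanol, absorbance read at 595 nm. Triplicate averages plotted as dose-response curves; EC50 is the concentration inhibiting viral-mediated cell death by 50%.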
The term EC50 denotes the concentration giving half of the maximal effect. Take `Cc1cn([C@H]2C=C[C@@H](CO)O2)c(=O)[nH]c1=O` [STAVUDINE]: the 50% effective concentration (EC50) is 2.3 µM.
In the case of `COc1ccc(OCCOCCOCCOCCOCC#Cc2cn([C@H]3C=C[C@@H](CO)O3)c(=O)[nH]c2=O)c(CCNC(=S)Nc2ccc(Br)cn2)c1`, the EC50 turned out to be 3.1 µM.
Same read-out and setting: then `COc1ccc(OCCC#Cc2cn([C@H]3C=C[C@@H](CO)O3)c(=O)[nH]c2=O)c(CCNC(=S)Nc2ccc(Br)cn2)c1`, with 0.25 µM; and `COc1ccc(OCCOCC#Cc2cn([C@H]3C=C[C@@H](CO)O3)c(=O)[nH]c2=O)c(CCNC(=S)Nc2ccc(Br)cn2)c1`, with 1.3 µM; and `COC(=O)[C@H](C)NP(=O)(OC[C@@H]1C=C[C@H](n2cc(C#CCOCCOCCOCCOCCOc3ccc(OC)cc3CCNC(=S)Nc3ccc(Br)cn3)c(=O)[nH]c2=O)O1)Oc1ccc(C)cc1` (stereo not given in full), with 2.9 µM.
Take `COc1ccc(OCCOCCOCC#Cc2cn([C@H]3C=C[C@@H](CO)O3)c(=O)[nH]c2=O)c(CCNC(=S)Nc2ccc(Br)cn2)c1`: the concentration giving a half-maximal response (EC50) was found to be 1.9 µM.

Source of the values: ChEMBL document CHEMBL1177654, “[d4U]-spacer-[HI-236] double-drug inhibitors of HIV-1 reverse-transcriptase” (Bioorg Med Chem, 2010).
